Bioassay records: PubChem, Broad Institute
SIRT5 block: inhibitors of human sirtuin-5 desuccinylase; Q9NXA8; Purified SirT5, succinyl-peptide AMC, trypsin-coupled fluorescence; inhibition, % at 15 µM; 1.1% of 330,000 active; AID 652115; in the data active = inhibition above about 15%; inconclusive = no clear call, values can overlap the other calls
Target sequence (Q9NXA8 whole entry, looked up): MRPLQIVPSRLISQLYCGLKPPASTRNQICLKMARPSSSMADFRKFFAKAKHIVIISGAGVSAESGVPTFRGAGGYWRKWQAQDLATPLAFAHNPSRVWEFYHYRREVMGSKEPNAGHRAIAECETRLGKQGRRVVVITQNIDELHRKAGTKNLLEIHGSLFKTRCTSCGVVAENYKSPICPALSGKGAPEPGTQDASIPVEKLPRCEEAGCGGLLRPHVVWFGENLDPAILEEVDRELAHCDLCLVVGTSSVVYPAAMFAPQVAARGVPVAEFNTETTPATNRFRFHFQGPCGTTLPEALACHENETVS
FN deposit inh: fibronectin deposition inhibition; AH1F fibroblasts, Alexa488-fibronectin deposition fluorescence, overnight; inhibition, % at 12.6 µM; 0.086% of 350,000 active; AID 743247;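 active = mean inhibition across replicates of 30% or more, regardless of how many single replicates reach that level; inconclusive = mean under 30% yet at least half of replicates reach 30%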;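 also: positive control wells lacked labelled fibronectin entirely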
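Assay system: AH1F fibroblasts assembling fluorescent fibronectin matrix; Amount: 10000 AH1F cells per well; Buffer or medium: DMEM, 2% serum; Probe or stimulus: Alexa488-fibronectin, 24 nM final in well; Doses: single compound dose, delivered by pin transfer; Incubation: 1 h adhesion, overnight exposure; Measured by: fluorescence 485/525 nm; Read-out: fibronectin deposition inhibition.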
ARNT TACC3 PPI: disruptors of human ARNT/TACC3 interaction | Q9Y6A5 | 0.66% of 390,000 active | AlphaScreen His-ARNT PAS-B/GST-TACC3 binding, luminescence; TACC3 fragment carries E629A point mutation | inhibition, % at 9.99 µM | AID 623870;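 active = mean inhibition of replicates at least 50% and at least half of replicates each reaching 50%; inconclusive = half or more replicates reach 50% but mean below 50%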;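 also: 0% = complete ARNT plus TACC3 wells and 100% = ARNT alone without TACC3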
DENV2 CPE rescue: DENV2-induced cell death inhibition; DENV2-infected cells, cytopathic effect rescue, plate reader; CPE inhibition, % at 9.99 µM; 1.7% of 350,000 active; in the data active = CPE inhibition above about 20%, passing the limit was not always enough; inconclusive = no clear call, values can overlap the other calls; tested in BHK-21 cells;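 also: 0% = median of neutral control wells and 100% = median of positive control wells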
FGF22 binding: binders of recombinant human FGF22 by thermal shift; SYPRO orange fluorescence; percent of sucrose octasulfate shift, DMSO zero; activity (Tm shift, normalised), % at 9.99 µM; 1.5% of 340,000 active;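 active = mean Tm shift, scaled 0 neutral to 100 positive control, at about 1.3% or above, every replicate too, limit read from the data; inconclusive = no clear call, values can overlap the other calls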
Target sequence (Q9HCT0 whole entry, looked up): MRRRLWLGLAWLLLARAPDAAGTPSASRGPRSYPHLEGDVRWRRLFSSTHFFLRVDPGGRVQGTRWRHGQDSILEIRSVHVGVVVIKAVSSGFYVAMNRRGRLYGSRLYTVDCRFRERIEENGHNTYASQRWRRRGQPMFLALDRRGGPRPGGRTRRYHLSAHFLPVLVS
Xi reactivation: activators of X-chromosome reactivation in mouse fibroblasts; XiGFP mouse fibroblasts, % GFP-positive cells imaging, 3 d; cells co-treated with 5-aza-dC sensitizer; scaled so ellipticine positive control = 100%; activation, % at 7.58 µM; 0.055% of 360,000 active; AID 743238;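 active = mean normalized replicate activation at least 10% and every replicate at or above 10%; inconclusive = only one of the two criteria met; inactive = mean below 10% and not all replicates reach 10%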;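 also: 0% = median of on-plate neutral control wells and 100% = ellipticine 6 µM median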
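assay system = SV40-immortalized XiGFP fibroblast cells, line 68-5-11 | buffer or medium = DMEM plus 5-aza-dC sensitizer | doses = single-point pinned compound dosing | times = 3-day compound exposure, then 15 min fixation at room temperature | benchmarks = positive control ellipticine, 6 µM final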
An asterisk follows results filed as active; ? = inconclusive; nt = not tested or not shown. Hits are enriched below; roughly 3.8% of the tested compounds scored in any of these assays.

SMILES | SIRT5 block | FN deposit inh | ARNT TACC3 PPI | DENV2 CPE rescue | FGF22 binding | Xi reactivation
Nc1n[nH]c2cc(=O)n(-c3cccc(C(F)(F)F)c3)nc12 | 1 | -4 | nt | -2 | 43* | 0
O=C(COC(=O)CCC(=O)c1ccccc1)Nc1nnc(-c2ccccc2)o1 | 1 | 4 | 20 | -1 | 0 | 0
C[C@@H]1CCCCO[C@@H](CN(C)C(=O)Nc2ccc(F)cc2)[C@@H](C)CN([C@H](C)CO)C(=O)c2cc(NC(=O)Nc3ccc4c(c3)OCO4)ccc2O1 | 0 | 11 | -14 | -1 | -1 | 0
O=C(OCCc1cc2ccccc2c(=O)o1)c1ccc(F)cc1 | 33* | 2 | -2 | 10 | 0 | 0
C[N+](C)(C)CCN(Cc1ccc(Cl)cc1)c1ccccn1 | nt | 2 | -7 | nt | nt | nt
C[C@H](CO)N1C[C@H](C)[C@@H](CN(C)CC2CCCCC2)OCCCC[C@H](C)Oc2ccc(NC(=O)CCCCCC(=O)Nc3ccccc3N)cc2C1=O | -5 | nt | 7 | 4 | 0 | -1
CCCNC(=O)[C@H]1[C@H](CO)[C@H]2Cn3c(ccc(-c4ccccc4F)c3=O)[C@H]2N1C(C)=O | -11 | nt | nt | 14 | nt | 1
CN(C[C@H]1[C@H](c2ccccc2)[C@@H](CO)N1C(=O)C1CC1)C(=O)c1ccccn1 | nt | 0 | -6 | ? | nt | 0
CSc1nsc(SCC(=O)Nc2nc3ccccc3s2)n1 | -1 | -6 | -3 | -1 | 44* | 0
Cc1ccc(C)c(NC(=O)COc2coc(CN3CCc4ccccc4C3)cc2=O)c1 | -3 | -5 | 0 | -1 | 0 | 0
CO[C@@H]1CN(C)C(=O)c2cc(NS(=O)(=O)CC(F)(F)F)ccc2OC[C@H](C)N(Cc2ccccn2)C[C@H]1C | -5 | 5 | 29 | 0 | 0 | 0
CN1CCN(C(=O)C[C@H]2CC[C@H]3[C@@H](COC[C@H](O)CN3C(=O)C3CCCC3)O2)CC1 | -3 | 4 | -6 | 17 | 0 | 0
Cc1ccc(S(=O)(=O)N(C)C[C@@H]2Oc3ccc(NC(=O)Cn4cnnn4)cc3C(=O)N([C@H](C)CO)C[C@@H]2C)cc1 | -1 | nt | -1 | -1 | 0 | 0
COc1ccccc1NC(=O)N[C@H]1CC[C@@H](CC(=O)N2CCC(Cc3ccccc3)CC2)O[C@@H]1CO | -7 | 3 | 2 | -2 | 0 | 1
CCCS(=O)(=O)c1nc(C)cc(C)c1S(C)(=O)=O | -3 | -14 | -1 | 13 | 1 | 0
Cc1ccc(S(=O)(=O)N2CC[C@@H]3[C@H]2c2cc(C#Cc4ccc(F)cc4)ccc2N[C@@H]3CO)cc1 | 4 | 26 | 27 | 29* | 0 | 0
O=c1[nH]c(=O)n2c(c1-c1ccccc1)OC(CBr)C2 (stereo not given) | -4 | -3 | nt | 75* | 0 | 0
Cc1ccc(S(=O)(=O)CCC(=O)NCc2ccccc2Cl)cc1 | -1 | -3 | nt | nt | 0 | 0
Cc1ccc2c(COC(=O)CNC(=O)c3ccccc3)cc(=O)oc2c1 | -3 | -1 | -9 | 118* | 0 | 0
Cc1ccc(Cc2c(-c3ccc(F)cc3)nc3cc(C)ccn23)cc1 | 15* | -6 | nt | -3 | 0 | 0
COCCNC(=O)C[C@@H]1CC[C@@H]2[C@H](COc3ccc(NC(=O)COC)cc3C(=O)N2C)O1 | -5 | -6 | -2 | 2 | 0 | 0
C[C@@H]1CN([C@H](C)CO)C(=O)CCCn2cc(nn2)CO[C@@H]1CN(C)S(=O)(=O)c1cn(C)cn1 | -3 | -11 | -7 | -11 | 0 | 0
O=C(Nc1ccc(N2CCCCC2)cc1)c1ccc([N+](=O)[O-])o1 | 2 | 3 | -5 | -6 | 0 | 0
CCCCCN(C(=O)NC(=O)Nc1ccc(C)cc1C)S(C)(=O)=O | -5 | 13 | -5 | 0 | 43* | 0
C[C@H]1CN([C@@H](C)CO)C(=O)c2cccc(NS(=O)(=O)c3ccccc3)c2O[C@H]1CN(C)C | 8 | -10 | -3 | 3 | 0 | -1
SMILES | SIRT5 block | FN deposit inh | ARNT TACC3 PPI | DENV2 CPE rescue | FGF22 binding | Xi reactivation
C[C@H]1CCCCO[C@H](CN(C)C(=O)Nc2ccc(F)cc2)[C@@H](C)CN([C@@H](C)CO)C(=O)c2cc(NC(=O)Nc3ccc(C(F)(F)F)cc3)ccc2O1 | -3 | nt | nt | -1 | 1.6* | 0
COc1ccc([N+](=O)[O-])cc1N1C(=O)c2cccnc2C1=O | 2 | -7 | 50* | 2 | 0 | 0
Cc1cc(C(=O)NNC(=S)NC(=O)/C=C/c2ccccc2Cl)n[nH]1 | -7 | 6 | 62* | nt | nt | nt
Cc1nccn1-c1ccc(C(F)(F)F)cc1[N+](=O)[O-] | -2 | -6 | 4 | -4 | 43* | 0
C[C@@H]1CN([C@H](C)CO)S(=O)(=O)c2ccc(-c3ccncc3)cc2O[C@H]1CN(C)C(=O)c1cccc(F)c1 | -4 | -1 | nt | 4 | 0 | 0
CNC[C@H]1OCCCC[C@@H](C)Oc2ccc(NS(=O)(=O)c3cn(C)cn3)cc2C(=O)N([C@@H](C)CO)C[C@H]1C | nt | nt | -5 | 64* | 0 | 0
CCOC(=O)/C(C#N)=C1/C(=O)N(Cc2ccccc2)c2ccccc21 | 21* | -7 | -7 | -3 | 0 | 0
